# Results from different studies.
# Protocols differ between the studies behind these lines.
# Cell line: HCT-116
# Read-out: cell growth or viability
Compound,test,conditions,IC50 [nM]
Cc1nc(Nc2ccc3c(c2)/C(=C/c2ccccc2)C(=O)N3C)c2ccccc2n1,MTT,,21400
Cc1nc2ccc(CN(C)c3ccc(C(=O)N[C@@H](CCC(=O)O)C(=O)O)s3)cc2c(=O)[nH]1,MTT,48 h,1070
COc1nc(NCc2cn(-c3ccc(NC(=O)c4ccc(Br)cc4)cc3)nn2)nc(OC)n1,MTT,72 h,56.6
Cc1nc(NC(=O)N2CCC[C@H]2C(N)=O)sc1-c1ccnc(C(C)(C)C(F)(F)F)c1,MTT,,4340
COc1nc(NCc2cn(-c3ccc(NC(=O)c4ccc(C(F)(F)F)cc4)cc3)nn2)nc(OC)n1,MTT,72 h,39.9
Cc1ccc(-c2cc(-c3ccc(Cl)cc3)c3c(=O)[nH]c(=O)[nH]c3n2)cc1,MTT,48 h,5440
C=C(F)C(=O)N1CCN(c2nc(OC[C@@H]3CCCN3C)nc3c2CCN(c2cccc4cccc(Cl)c24)C3)C[C@@H]1CC#N,ATP luminescence,3D culture,> 1000
Cc1nc(N(Cc2ccccc2)c2ccc3c(c2)/C(=C/c2ccccc2)C(=O)N3Cc2ccccc2)c2ccccc2n1 (mixture of isomers),MTT,,980
COc1nc(NCc2cn(-c3ccc(C(N)=O)cc3)nn2)nc(OC)n1,MTT,72 h,79.7
COc1ccc(-c2cc(-c3ccc(OC)cc3)c3c(=O)n(C)c(=O)n(C)c3n2)cc1,MTT,48 h,11600
